In ChEMBL document CHEMBL1135445, “4'-Arylpyrrolomorphinans: effect of a pyrrolo-N-benzyl substituent in enhancing delta-opioid antagonist activity” (J Med Chem, 2002):
Values joined by “and” are separate entries in the source; they are usually repeats but may differ in a detail not shown here. Identical values can stand only once.

Key:
[1] = target: T1, Mu-type opioid receptor (Homo sapiens, UniProt P35372); assay: Binding affinity towards recombinant human Opioid receptor mu 1 transfected in to CHO cells for the displacement of [3H]DAMGO (mu); format: cell-based
In short: (§1)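 Radioligand displacement (Ki) at cloned human opioid receptors expressed in CHO cells. Radioligands: [3H]DAMGO for mu, [3H]Cl-DPDPE for delta, [3H]U69593 for kappa.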

[2] = Selectivity ratio towards Opioid receptor kappa 1 to Opioid receptor delta 1
[3] = target: T2, Delta-type opioid receptor (Homo sapiens, UniProt P41143); assay: Binding affinity towards recombinant human Opioid receptor delta 1 transfected in to CHO cells for the displacement of [3H]Cl-DPDPE (delta); format: cell-based; in short: as §1
[4] = target: T3, Kappa-type opioid receptor (Homo sapiens, UniProt P41145); assay: Binding affinity towards recombinant human Opioid receptor kappa 1 transfected in to CHO cells for the displacement of [3H]U-69593; format: cell-based; in short: as §1
[5] = target: Opioid receptors; mu & delta (Homo sapiens) (UniProt P41143+P35372); assay: Selectivity ratio of Opioid receptor mu 1 to Opioid receptor delta 1; format: protein assay
[6] = target: T1, Mu-type opioid receptor; assay: The antagonistic activity tested in [35S]-GTP-gamma S Recombinant Human Opioid receptor mu 1 transfected in to CHO cells for the displacement of [3H]DAMGO (mu); format: functional, cell-based
In short: (§2)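 [35S]GTPγS binding in CHO cells expressing cloned human opioid receptors. Antagonist affinity (Ke) was derived from the compound's blockade of a standard agonist: DAMGO at mu, Cl-DPDPE at delta, U69593 at kappa.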

[7] = target: T3, Kappa-type opioid receptor; assay: The antagonistic activity of compound was tested in [35S]GTP-gamma-S, Recombinant Human Opioid receptor kappa 1 transfected in to CHO cells for the displacement of [3H]U-69593; format: functional, cell-based; in short: as §2
[8] = target: T2, Delta-type opioid receptor; assay: The antagonistic activity tested in [35S]GTP-gamma-S, Recombinant Human Opioid receptor delta 1 transfected in to CHO cells for the displacement of [3H]Cl-DPDPE (delta); format: functional, cell-based; in short: as §2
[9] = target: T3, Kappa-type opioid receptor; assay: Binding affinity towards recombinant human Opioid receptor kappa 1 transfected in to CHO cells for the displacement of […]; format: cell-based; in short: as §1
[10] = target: T1, Mu-type opioid receptor; assay: The partial agonist activity tested in [35S]-GTP-gamma S Recombinant Human Opioid receptor mu 1 transfected in to CHO cells for the displacement of [3H]-DAMGO (mu); format: functional, cell-based
[11] = target: T1, Mu-type opioid receptor; assay: Selectivity ratio Opioid receptor mu 1 to Opioid receptor delta 1
[12] = target: T2, Delta-type opioid receptor; assay: The antagonistic activity tested in [35S]GTP-gamma-S, Recombinant Human Opioid receptor delta 1 in to CHO cells for the displacement of [3H]Cl-DPDPE (delta); format: functional, cell-based; in short: as §2
[13] = target: T2, Delta-type opioid receptor; assay: Partial agonist activity tested in [35S]GTP-gamma-S, Recombinant Human Opioid receptor delta 1 transfected in to CHO cells for the displacement of [3H]Cl-DPDPE (delta); format: functional, cell-based
[14] = target: T2, Delta-type opioid receptor; assay: Binding affinity towards recombinant humanOpioid receptor delta 1 transfected in to CHO cells for the displacement of [3H]Cl-DPDPE (delta); format: cell-based; in short: as §1

T2 sequence (P41143 whole entry): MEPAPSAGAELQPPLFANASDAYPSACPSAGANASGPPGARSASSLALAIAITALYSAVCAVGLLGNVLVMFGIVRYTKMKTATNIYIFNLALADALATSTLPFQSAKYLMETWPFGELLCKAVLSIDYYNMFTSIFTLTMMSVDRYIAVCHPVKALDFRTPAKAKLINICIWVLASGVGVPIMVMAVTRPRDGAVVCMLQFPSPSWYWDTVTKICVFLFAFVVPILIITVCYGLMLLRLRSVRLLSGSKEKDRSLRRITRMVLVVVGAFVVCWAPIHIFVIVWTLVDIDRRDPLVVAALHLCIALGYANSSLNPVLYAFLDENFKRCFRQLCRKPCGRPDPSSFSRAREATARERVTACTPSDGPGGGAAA
T3 sequence (P41145 whole entry): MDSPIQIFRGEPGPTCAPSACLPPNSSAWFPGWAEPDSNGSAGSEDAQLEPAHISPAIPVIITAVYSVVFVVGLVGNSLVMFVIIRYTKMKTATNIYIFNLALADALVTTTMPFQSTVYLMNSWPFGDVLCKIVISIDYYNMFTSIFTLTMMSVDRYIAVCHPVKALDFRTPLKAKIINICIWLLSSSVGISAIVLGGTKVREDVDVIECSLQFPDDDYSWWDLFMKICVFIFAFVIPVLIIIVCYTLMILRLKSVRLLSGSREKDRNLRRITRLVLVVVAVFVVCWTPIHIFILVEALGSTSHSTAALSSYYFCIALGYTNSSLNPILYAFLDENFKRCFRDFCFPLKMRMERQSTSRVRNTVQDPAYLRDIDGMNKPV
Sequence of Opioid receptors; mu & delta (Homo sapiens) (P35372 whole entry, looked up): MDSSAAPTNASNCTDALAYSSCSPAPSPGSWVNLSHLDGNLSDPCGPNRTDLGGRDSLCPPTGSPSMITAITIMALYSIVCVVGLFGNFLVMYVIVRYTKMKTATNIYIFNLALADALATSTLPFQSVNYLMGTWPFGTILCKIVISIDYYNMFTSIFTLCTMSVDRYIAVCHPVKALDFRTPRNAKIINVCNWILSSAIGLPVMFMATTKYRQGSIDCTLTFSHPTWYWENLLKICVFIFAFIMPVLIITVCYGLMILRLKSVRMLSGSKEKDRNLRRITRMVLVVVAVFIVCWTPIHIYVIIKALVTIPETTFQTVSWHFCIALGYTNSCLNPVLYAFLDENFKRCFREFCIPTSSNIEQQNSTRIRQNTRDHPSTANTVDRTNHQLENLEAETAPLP
Sequence of Opioid receptors; mu & delta (Homo sapiens) (P41143 whole entry, looked up): as the sequence (P41143 whole entry) above
T1 sequence (P35372 whole entry): as the sequence (P35372 whole entry, looked up) above

Compound | Ki [1] | Ratio [2] | Ki [3] | Ki [4] | Ratio [5] | Ke [6] | Ke [7] | Ke [8] | Ki [9] | EC50 [10] | Ratio [11] | Ke [12] | EC50 [13] | Ki [14]
COc1ccc2c3c1O[C@H]1c4c(c(-c5ccccc5)cn4Cc4ccccc4)C[C@@]4(O)C(C2)N(C)CC[C@]314 | > 10000 nM | > 31 | 322 nM | > 10000 nM | > 31 | – | – | – | – | – | – | – | – | –
CCCN1CC[C@]23c4c5ccc(O)c4O[C@H]2c2c(c(-c4ccccc4)cn2Cc2ccccc2)C[C@@]3(O)C1C5 | 40.1 nM | – | 21.2 nM | – | – | 45.3 nM | 210 nM | 6.4 nM | 191 nM | – | – | – | – | –
Oc1ccc2c3c1O[C@H]1c4[nH]c5ccccc5c4C[C@@]4(O)[C@@H](C2)N(CC2CC2)CC[C@]314 | – | – | – | – | – | 4.26 nM | 4.95 nM | 0.11 nM | – | – | – | – | – | –
Cc1ccc(-c2cn(Cc3ccccc3)c3c2C[C@@]2(O)C4Cc5ccc(O)c6c5[C@@]2(CCN4CC2CC2)[C@H]3O6)cc1 | 77.9 nM | – | 23.5 nM | – | – | – | 61.1 nM | – | 108 nM | 1360 nM | 3.3 | 2.37 nM | – | –
CN1CC[C@]23c4c5ccc(O)c4O[C@H]2c2c(c(-c4ccccc4)cn2Cc2ccccc2)C[C@@]3(O)C1C5 | 49.5 nM | 1.6 | 116 nM | 187 nM | 0.43 | 14.1 nM | 1160 nM | – | – | – | – | – | 55.2 nM | –
Oc1ccc2c3c1O[C@H]1c4c(c(-c5ccccc5)cn4Cc4ccccc4)C[C@@]4(O)C(C2)N(CC2CC2)CC[C@]314 | 16.8 nM | – | – | – | – | – | – | – | 120 nM | – | – | – | – | 13.7 nM
Cc1c(-c2ccccc2)c2c(n1Cc1ccccc1)[C@@H]1Oc3c(O)ccc4c3[C@@]13CCN(CC1CC1)C(C4)[C@]3(O)C2 | 52.7 nM | – | 17.3 nM | – | 3 and 5 | 17.7 nM | 306 nM | 3.68 nM | 183 nM | – | – | – | – | –
